IDH1 R132H inh: inhibitors of IDH1 R132H reductase, primary screen, biochemical, plate reader, single point | diaphorase/resazurin fluorescence, 60 min | inhibition, % at 10 µM | 70,000 tested, 0.18% active | AID 624101, 2012; in the data active means inhibition above about 34%; inconclusive means no clear call, values can overlap the other calls; inactive means below about 11%;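 further: 0% = DMSO and 100% = no enzyme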
KDM4C inh: inhibitors of GASC-1 (KDM4C) histone demethylase, primary screen, biochemical, single concentration HTS | Lysine-specific demethylase 4C (Homo sapiens), Q9H3R0 | GST-KDM4C 2-372, H3K9me3 peptide, LANCE TR-FRET | inhibition, % at 12.5 µM | 96,000 tested, 0.15% active | AID 720574, 2013;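 active means mean replicate inhibition above about 25%, with at least 55% of replicates also reaching it, limit read from the data, passing the limit was not always enough; inconclusive means only one of those two conditions met; inactive means neither condition met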
Target sequence (Q9H3R0 2-372 limits assumed): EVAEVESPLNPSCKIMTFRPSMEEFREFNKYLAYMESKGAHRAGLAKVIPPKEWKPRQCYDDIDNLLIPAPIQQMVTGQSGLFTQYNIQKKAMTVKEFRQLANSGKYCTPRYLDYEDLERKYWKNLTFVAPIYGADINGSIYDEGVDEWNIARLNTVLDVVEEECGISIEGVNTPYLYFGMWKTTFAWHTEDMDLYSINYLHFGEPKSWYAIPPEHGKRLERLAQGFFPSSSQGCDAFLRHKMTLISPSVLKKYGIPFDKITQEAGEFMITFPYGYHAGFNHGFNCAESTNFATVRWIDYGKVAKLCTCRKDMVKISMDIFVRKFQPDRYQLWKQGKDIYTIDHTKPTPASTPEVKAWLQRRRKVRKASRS
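Material: N-terminal GST-fused human GASC-1 (KDM4C) fragment, residues 2-372. Input: 10 nM enzyme. Incubation: enzyme reaction 30 min, then detection 60 min, both room temperature. Doses: one test concentration per compound. Read-out basis: inhibition from TR-FRET ratio decrease. Detection: LANCE TR-FRET, excitation 340 nm, emissions 618 and 671 nm.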
Pf Dd2 inh: P. falciparum Dd2 growth inhibitors, primary screen, SYBR Green fluorescence, single dose replicates | AID 1159554, 2015 | 72 h; stronger effect = lower value | 94,000 tested, 2.3% active | activity change, % at 10 µM; in the data active means activity change below about -80%; inconclusive means no clear call, values can overlap the other calls
T cruzi growth-1: T. cruzi intracellular proliferation inhibitors, primary screen, cell-based, beta-gal Tulahuen parasites, NIH3T3 host, luminescence; T. cruzi beta-gal in NIH3T3, GalScreen luminescence, 90 h; inhibition, % at 8.34 µM; 77,000 tested, 5.9% active; AID 624255, 2012;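 active means mean inhibition above about 93%, with at least 55% of replicates each passing it, limit read from the data, passing the limit was not always enough; inconclusive means only one of those two conditions holds; inactive means neither condition holds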
T cruzi growth-2: T. cruzi intracellular proliferation inhibitors, confirmation, cell-based, NIH3T3 host, beta-gal parasite, luminescence, cherry-pick. shares compounds with T cruzi growth-1. T. cruzi beta-gal in NIH3T3, GalScreen luminescence, 90 h. inhibition, % at 8.35 µM. 5,600 tested, 72% active. AID 651739, 2012;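 active means mean replicate inhibition above about 95% and at least 55% of replicates individually reaching it, limit read from the data; inconclusive means only one of the two criteria is met; inactive means neither criterion is met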
T cruzi growth-3: inhibitors of intracellular T. cruzi replication, confirmation, NIH3T3 host cells, beta-gal parasites, cherry-pick, set 2; shares compounds with T cruzi growth-1; 5,600 tested, 21% active; T. cruzi beta-gal in NIH3T3, GalScreen luminescence, 90 h; inhibition, % at 2.09 µM;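 active means mean inhibition above about 95%, with at least 55% of replicates also reaching it, limit read from the data; inconclusive means meets just one of the two conditions; inactive means meets neither condition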;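 further: plate controls were neutral control median for no effect and positive control median for full effect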
3T3 cytotox: cytotoxicity in mouse NIH/3T3 fibroblasts, confirmation, cytotoxicity control for T. cruzi proliferation inhibitor project, cell-based, cherry-pick, single point | shares compounds with T cruzi growth-1 | NIH/3T3 viability, CellTiter-Glo ATP luminescence, 90 h | cytotoxicity (signal decrease), % at 8.35 µM | 5,600 tested, 14% active;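 active means mean signal decrease across replicates above about 35% based on untreated-well scatter, with enough replicates individually passing, limit read from the data; inconclusive means no rule stated though some were filed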;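 further: 0% = median of neutral control wells and 100% = median of positive control wells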
NIH3T3 tox 2: NIH/3T3 fibroblast cytotoxicity, confirmation, cytotoxicity control, cell-based, cherry-pick, single point, set 2; shares compounds with T cruzi growth-1; NIH/3T3 viability, CellTiter-Glo ATP luminescence, 90 h; inhibition, % at 24.9 µM; 5,600 tested, 56% active; AID 651744, 2012;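 active means mean loss of cell viability signal at or above a set limit, and enough replicates individually reaching it; inconclusive means meets only the mean limit or only the replicate share; inactive means meets neither condition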;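 further: 0% = median of neutral control wells and 100% = median of positive control wells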
Starred values were filed as active, the others as inactive; u = inconclusive; x = not tested or not shown; + = active, no number; ! = a repeat was not active. An excerpt weighted towards active compounds, which were near 5.9% of everything screened.

SMILES	IDH1 R132H inh	KDM4C inh	Pf Dd2 inh	T cruzi growth-1	T cruzi growth-2	T cruzi growth-3	3T3 cytotox	NIH3T3 tox 2
CCC(=O)NC[C@H]1[C@@H](c2ccc(-c3cccc(F)c3)cc2)[C@H](CO)N1C(=O)CC	x	-3	19	30	x	x	x	x
C[C@H](CO)N1C[C@H](C)[C@@H](CN(C)C(=O)Nc2cc(F)ccc2F)Oc2cc(-c3ccc(C#N)cc3)ccc2S1(=O)=O	x	-2	-58	118*	101*	28	46*	83*
C[C@H]1CCCCO[C@H](CN(C)Cc2ccc3c(c2)OCO3)[C@@H](C)CN([C@@H](C)CO)C(=O)c2cc(NC(=O)Nc3ccc(C(F)(F)F)cc3)ccc2O1	0	1	-29	u	87	106*	91*	103*
CC(C)CC#Cc1ccc2c(c1)O[C@@H](CN(C)CC1CC1)[C@@H](C)CN([C@H](C)CO)S2(=O)=O	-3	3	-48	107*	105*	52	38*	103*
CN(C)C(=O)[C@@H]1[C@@H](CO)[C@@H]2Cn3c(ccc(C4=CCCCC4)c3=O)[C@@H]2N1Cc1ccccn1	x	1	x	+	-5	6	3	39*
C[C@@H]1CN([C@H](C)CO)S(=O)(=O)c2ccc(C#CCN(C)C)cc2O[C@@H]1CN(C)C(=O)c1ccccc1F	-3	4	-29	18	x	x	x	x
COc1ccc(C#Cc2ccc([C@@H]3[C@H]4CN(Cc5ccccc5F)CCCCN4[C@H]3CO)cc2)cc1	x	-2	-51	54	x	x	x	x
C[C@H](CO)N1C[C@H](C)[C@@H](CN(C)S(=O)(=O)c2cn(C)cn2)OCc2ccccc2-c2c(n(C)c3ccccc23)C1=O	x	-1	-20	107*	97*	4	27	99*
C[C@@H]1CCCCO[C@@H](CN(C)C(=O)NC2CCCCC2)[C@@H](C)CN([C@H](C)CO)C(=O)c2cc(NS(=O)(=O)c3cn(C)cn3)ccc2O1	0	12	59	68	x	x	x	x
CO[C@H](CN(C)C(=O)Nc1ccc(C(F)(F)F)cc1)[C@H](C)CN(Cc1ccccc1Cl)[C@@H](C)CO	0	0	-48	114*	101*	100*	50*	104*
C[C@@H]1CN([C@@H](C)CO)S(=O)(=O)c2ccc(-c3cncnc3)cc2O[C@H]1CN(C)Cc1ccncc1	7	0	-14	72	x	x	x	x
COc1cccc(NC(=O)N(C)C[C@@H]2Oc3ncc(C#Cc4ccc(F)cc4)cc3C(=O)N([C@H](C)CO)C[C@H]2C)c1	0	-1	-14	117*	108*	102*	5	14
CN1c2ccc(-c3ccccc3)cc2[C@@H]2[C@@H](CCN2C(=O)c2ccc3c(c2)OCO3)[C@H]1CO	x	-2	6	106*	105*	108*	9	30*
C[C@@H]1CCCCO[C@@H](CN(C)Cc2ccc(C(=O)O)cc2)[C@H](C)CN([C@H](C)CO)C(=O)c2cc(NC(=O)Nc3ccc(C(F)(F)F)cc3)ccc2O1	2	17	23	42	x	x	x	x
C[C@H]1CN([C@@H](C)CO)C(=O)Cc2cc(NC(=O)Cc3ccccc3)ccc2O[C@H]1CN(C)S(=O)(=O)c1ccc(F)cc1	1	-1	-31	12	x	x	x	x
CC(C)NC(=O)N1CCCCN2[C@@H](CO)[C@H](c3ccc(Br)cc3)[C@@H]2C1	x	1	-27	60	x	x	x	x
COc1cccc(NC(=O)N(C)C[C@H]2Oc3ncc(C#Cc4ccc(F)cc4)cc3C(=O)N([C@@H](C)CO)C[C@@H]2C)c1	x	-4	-46	121*	106*	100*	23	38*
C/C=C/c1ccc2c(c1)O[C@H](CN(C)Cc1ccncc1)[C@@H](C)CN([C@@H](C)CO)S2(=O)=O	0	4	-38	109*	109*	102*	-5	28*
C[C@H](CO)N1C[C@H](C)[C@@H](CN(C)CC2CCCCC2)Oc2c(NS(=O)(=O)c3cn(C)cn3)cccc2C1=O	x	13	14	103*	51	16	11	8
COCC#Cc1ccc([C@@H]2[C@H]3CN(S(=O)(=O)c4ccc(OC)cc4)CCCCN3[C@H]2CO)cc1	x	0	-20	99*	100*	43	4	31*
COc1ccc(S(=O)(=O)Nc2ccc3c(c2)C(=O)N([C@@H](C)CO)C[C@H](C)[C@H](CN(C)Cc2ccccc2)OCCCC[C@@H](C)O3)cc1	x	0	-51	32	x	x	x	x
Cc1ccc(-c2ccc([C@@H]3[C@@H](CO)N4C(=O)CN(C(=O)c5ccccc5)C[C@H]34)cc2)cc1	x	-1	-38	x	x	x	x	x
C[C@@H]1CN([C@@H](C)CO)C(=O)c2cccc(NC(=O)C3CCOCC3)c2O[C@@H]1CN(C)C(=O)Nc1cccc2ccccc12	-2	-1	-7	100*	-19	15	5	15
CN(C)C(=O)c1cccc(-c2ccc3c(c2)[C@@H]2[C@@H](CCN2S(=O)(=O)c2cn(C)cn2)[C@H](CO)N3)c1	x	-2	29	u	96*	66	-11	-23
C[C@H](CO)N1C[C@H](C)[C@@H](CN(C)C)Oc2cc(-c3ccncc3)ccc2S1(=O)=O	1	-1	-3	106*	89	24	13	u
C[C@@H]1CN([C@H](C)CO)C(=O)c2cccc(NC(=O)c3ccc(-c4nccs4)cc3)c2O[C@H]1CN(C)Cc1ccccc1	0	1	-19	67	x	x	x	x
C[C@H](CO)N1C[C@H](C)[C@H](CN(C)S(=O)(=O)c2cn(C)cn2)OCCCC[C@H](C)Oc2ccc(NC(=O)Cc3ccccc3)cc2C1=O	3	-1	6	-12	x	x	x	x
Cc1ccc(S(=O)(=O)N(C)C[C@H]2OCCCC[C@@H](C)Oc3ccc(NC(=O)C4CCCCC4)cc3C(=O)N([C@H](C)CO)C[C@H]2C)cc1	x	0	-71	47	x	x	x	x

Screening data (PubChem BioAssay)
